Bioassay records (PubChem)
CYP2C9 inhib: blockers of cytochrome P450 2C9 activity – biochemical, luminescence, ADME assay, primary screen. P11712. CYP2C9 Supersomes, luciferin-H conversion. inhibition, % at 5 µM. actives 20% (n = 96,000). AID 777, 2007;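 active means blocking of liver enzyme CYP2C9 beyond about 50% at 5 µM, limit read from the data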
Target sequence (P11712 whole entry, looked up): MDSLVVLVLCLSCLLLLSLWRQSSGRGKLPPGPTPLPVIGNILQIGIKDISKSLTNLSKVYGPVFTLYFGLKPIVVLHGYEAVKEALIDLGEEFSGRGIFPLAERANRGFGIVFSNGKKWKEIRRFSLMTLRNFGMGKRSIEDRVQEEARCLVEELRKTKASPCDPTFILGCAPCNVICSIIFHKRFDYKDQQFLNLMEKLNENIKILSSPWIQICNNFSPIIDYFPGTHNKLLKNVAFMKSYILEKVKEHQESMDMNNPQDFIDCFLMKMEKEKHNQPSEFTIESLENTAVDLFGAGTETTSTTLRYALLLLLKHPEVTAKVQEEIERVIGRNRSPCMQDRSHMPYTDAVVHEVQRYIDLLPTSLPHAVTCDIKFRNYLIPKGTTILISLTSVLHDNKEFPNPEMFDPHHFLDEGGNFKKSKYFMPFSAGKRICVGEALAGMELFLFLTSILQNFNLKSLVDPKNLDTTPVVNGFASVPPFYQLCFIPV
CYP2C19 act: human CYP2C19 activators, primary screen, biochemical, luminescence | Cytochrome P450 2C19 (Homo sapiens), P33261 | recombinant CYP2C19, luciferin-H EGE luminescence; hits give high values; 0 = fully inhibited enzyme, 1 = untreated enzyme | activation factor at 5 µM | 96,000 tested, under 10 active;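 active means activation factor of at least 2 at 5 µM in the primary screen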;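 further: 0 = wells with 2.5 mM tranylcypromine and 1 = vehicle-only wells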
HIV Rev-RRE inh: HIV-1 Rev-RRE binding inhibitors, primary screen, biochemical, FRET, protein-RNA interaction; P05866; Rev peptide-RRE RNA binding; inhibition, % at 8 µM; actives 0.79% (n = 97,000); AID 704, 2007;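 active means inhibition above the screen-wide mean plus 3 SD, cut at about 35% in these data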;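 further: 0% = median DMSO wells and 100% = median Neomycin B control wells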
Target sequence (P05866 whole entry, looked up): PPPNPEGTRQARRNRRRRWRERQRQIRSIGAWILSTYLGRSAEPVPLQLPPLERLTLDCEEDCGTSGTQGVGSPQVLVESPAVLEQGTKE
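Assay system: Rev peptide and RRE RNA, both fluorescently labelled; times: 5 min preincubation and 15 min binding, 25 °C; detection: FRET, ex 480 nm, em 540 and 671 nm; read-out basis: % inhibition from 671/540 nm acceptor-to-donor ratio, scaled between controls; benchmarks: DMSO low control, neomycin B high control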
CYP2C9 act: human CYP2C9 activators, primary screen, biochemical, luminescence | AID 1024, 2008 | Cytochrome P450 2C9 (Homo sapiens), P11712 | recombinant CYP2C9, luciferin-H conversion; hits give high values; factor 1 = untreated enzyme, 0 = blocked | activation factor at 5 µM | actives 1.4% (n = 96,000);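 active means activation factor of 2 or more for CYP2C9 at a 5 µM dose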;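 further: 0 = sulfaphenazole-blocked wells and 1 = vehicle-only wells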
Cav32 inh: Cav3.2 calcium influx blockers – cell-based, Fluo-4 calcium fluorescence, FDSS, MLSMR library, primary screen; B-score at 10 µM; actives 4% (n = 100,000); Cav3.2-expressing cells; hits give low values;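 active means single-dose well whose peak fluorescence ratio is a statistical outlier from its plate by either plate-standardised score or position-corrected B-score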
CYP2C19 inh: blockers of cytochrome P450 2C19 activity – biochemical, luminescence, ADME assay, primary screen | AID 778, 2007 | P33261 | inhibition, % at 5 µM | actives 21% (n = 96,000) | CYP2C19 Supersomes, luciferin-H EGE luminescence, 30 min;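 active means CYP2C19 inhibition above a set limit at 5 µM in the primary screen, cut at about 50% in these data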;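 further: plate controls were negative control wells for no effect and 2.5 mM tranylcypromine positive control for full effect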
Numbers without * were called inactive; / = no result given. The list is not random: actives were taken first. Their share in the collection is about 27%.

SMILES	CYP2C9 inhib	CYP2C19 act	HIV Rev-RRE inh	CYP2C9 act	Cav32 inh	CYP2C19 inh
COc1ccc2[nH]c(C)c(CCN3C(=O)C4CC=CCC4C3=O)c2c1 (stereo unspecified)	58*	0	10	0.4	0.48	97*
Cc1noc(C)c1COC(=O)Cc1ccc(Cl)cc1	55*	0.1	9	0.4	0.16	92*
Cc1ccc(-c2csc(N3N=C(c4ccccc4)/C(=C\c4ccc(N(C)C)cc4)C3=O)n2)cc1	14	1	-1	0.9	/	5
C=C(C)CSc1nnc([C@@H](NC(=O)OC(C)(C)C)C(C)CC)o1 (stereo partly specified)	52*	0.2	7	0.5	-2.2	83*
COc1ccc(-c2nnnn2C)cc1S(=O)(=O)NCCc1ccccc1	/	/	2	/	-0.12	/
Brc1ccccc1-c1nnc(CSc2nnnn2-c2ccccc2)o1	42	0.1	11	0.6	-0.67	92*
CC1=CCC2C(=O)N(c3ccc(C)c(Br)c3)C(=O)C2C1 (stereo unspecified)	14	1	4	0.9	0.13	4
CCC(CC)c1nnc(NC(=O)c2ccc(N3CCCC3=O)cc2)s1	4	1.1	2	1	0.33	-11
N#C/C(=C/c1ccc(N2CCCC2)c([N+](=O)[O-])c1)c1nc2ccccc2[nH]1	58*	0.3	45*	0.4	-0.66	73*
O=C(NCc1ccc(F)cc1)C(Cc1ccccc1)NS(=O)(=O)c1cccs1 (stereo unspecified)	50*	0.1	2	0.5	-0.91	89*
COc1cc(C)nc(N2CCCC(C(=O)Nc3cccc(Cl)c3Cl)C2)n1 (stereo unspecified)	32	0.8	-1	0.7	-0.67	15
CCOc1ccccc1NS(=O)(=O)c1c(C)noc1C	71*	0.3	3	0.3	0.84	75*
O=C(N/N=C1/CCCc2ccccc21)C(c1ccccc1)c1ccccc1	7	1.1	8	0.9	-0.67	-12
S=C(NCCSCc1ccc(Cl)c(Cl)c1)Nc1ccccc1	/	/	-2	/	-1.5	/
C=CCOC(=O)C1C(=O)CC(C)(O)C(C(=O)OCC=C)C1c1ccc(OC)cc1 (stereo unspecified)	20	0.5	0	0.8	/	52*
O=C(Nc1cccnc1)c1ccc(COc2ccccc2Cl)o1	21	0.5	5	0.8	2.5	46
Oc1ccccc1C1=Nc2ncnn2C(c2ccccc2)C1 (stereo unspecified)	48	0.5	/	0.5	0.43	54*
Brc1ccc2[nH]c3nc(SCCN4CCOCC4)nnc3c2c1	/	/	-1	/	/	/
O=C(CCc1ccccc1)NC(=S)Nc1cc(C(F)(F)F)ccc1N1CCOCC1	93*	0.1	-1	0.1	-5.7*	88*
O=C(Cc1ncc(C(F)(F)F)cc1Cl)N1CCN(c2ccccn2)CC1	-18	0.8	2	1.2	0.92	18
O=C(CSc1ncn[nH]1)Nc1ccc(Br)cc1F	6	0.2	9	0.9	0.17	82*
CCc1ccc(CC)c(S(=O)(=O)Nc2ccc(O)c(C(=O)O)c2)c1	77*	0.9	5	0.2	-0.029	6
CN1CCN(C2=C(Cl)C(=O)N(c3ccc(Cl)cc3)C2=O)CC1	56*	0.1	/	0.4	-0.32	88*
COc1cccc(C2NC(=O)NC(C)=C2C(=O)Nc2cccc(C)c2C)c1 (stereo unspecified)	2	0.9	9	1	-0.36	12
CCOC(=O)CN1C(=O)N[C@@H](CCc2ccccc2)[C@H](C(C)=O)[C@H]1C	/	/	/	/	0.21	/
SMILES	CYP2C9 inhib	CYP2C19 act	HIV Rev-RRE inh	CYP2C9 act	Cav32 inh	CYP2C19 inh
O=C(CN(Cc1ccc2c(c1)OCO2)C(=O)CNS(=O)(=O)c1ccccc1)NCC1CCCO1 (stereo unspecified)	9	0.8	0	0.9	-0.54	21
CC(OC(=O)c1nsc(Cl)c1Cl)C(=O)NCc1ccc2c(c1)OCO2 (stereo unspecified)	92*	0.7	-5	0.1	-1.6	31
O=C1c2ccccc2C(=O)N1CCCCSc1nnc(-c2ccc(OC(F)F)cc2)o1	-78	0.6	0	1.8	-0.62	39
C=CCOc1ccc(C2c3c(oc4ccccc4c3=O)C(=O)N2CCCN2CCOCC2)cc1 (stereo unspecified)	55*	0.6	8	0.5	1.2	36
COc1ccc2c(C(=O)CN(C)C3CCCCC3)c[nH]c2c1	/	/	19	/	-0.34	/
CCN(CC)CCCNc1oc(-c2ccc(OC)c(OC)c2)nc1C#N	-7	0.9	-2	1.1	0.43	9
O=C(NCc1ccccc1)C1=C[C@H](c2coc3ccccc3c2=O)C[C@H](OCCCCO)O1	/	/	/	/	-0.11	/
CCOc1ccccc1C(=O)NCc1ccc2c(c1)OCO2	42	0	-1	0.6	0.42	98*
O=C(NC1CCCCC1)c1nc2c(nnn2Cc2ccccc2Cl)c(=O)[nH]1	/	/	5	/	-5.3*	/
CCOc1ccccc1NC(=O)NC1CCN(CC(=O)Nc2ccc3c(c2)OCCO3)CC1	36	0.4	4	0.6	-2.2	59*
CCn1c(SCC(=O)N2CCCC2)nc2ccccc2c1=O	31	1	0	0.7	0.052	5
CCOc1ccc(S(=O)(=O)N(C)c2ccc(OCC(=O)Nc3ccc4[nH]c(=O)[nH]c4c3)cc2)cc1	78*	0.6	/	0.2	0.28	38
O=c1[nH]c(N2CCCCC2)nc2c1CCCC2	-4	1	8	1	/	-5
CCOC(=O)N1CCN(C(=O)c2oc3ccc(S(=O)(=O)N4CC(C)CC(C)C4)cc3c2C)CC1 (stereo unspecified)	51*	0.4	2	0.5	-2.3	61*
COc1ccc(S(=O)(=O)n2nc(OC(C)=O)cc2N(C(C)=O)C(C)=O)cc1	/	/	/	/	0.43	/
Cc1ccc(CNC(=O)C2CC(c3cccc([N+](=O)[O-])c3)=NO2)o1 (stereo unspecified)	-18	0.9	-1	1.2	-0.072	11
FCCCOc1ccc(/C=N/OCc2ccc(Cl)cc2Cl)cc1	12	1	17	0.9	-1.3	4
Cc1c(C(=O)OCC(C)C)[nH]c2c1C(=O)CC(c1ccco1)C2 (stereo unspecified)	38	0.9	4	0.6	-1.5	10
COC(=O)c1cn(NC(=O)c2ccncc2)c(=O)c2ccccc12	62*	0.6	/	0.4	0.13	37
COc1ccc(N2CCN(CCCNC(=O)CC3Oc4ccc(C)cc4NC3=O)CC2)cc1 (stereo unspecified)	77*	0.9	/	0.2	0.25	13
